# Experimental data reported in ChEMBL document CHEMBL5329156, “Discovery and development of novel substituted monohydrazides as potent antifungal agents” (RSC Med Chem, 2023).
# Legend:
# [Candida] auris [1] = Antifungal activity against Candida auris AR Bank # 0384 assessed as fungal growth inhibition by double dilution method; assay type: functional; details: Candidozyma auris
# Outline: (§1)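 Broth microdilution after CLSI M27-A3/M38-A2 with minor changes. Single colony grown overnight in YPD at 35 °C, 200 rpm. Compound final range 0.06-31.3 µg/mL; incubated 48 h at 35 °C.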
# Aspergillus fumigatus [2] = experiment: Antifungal activity against Aspergillus fumigatus NRRL 5109 assessed as fungal growth inhibition by double dilution method; assay type: functional
# Candida albicans [3] = experiment: Antifungal activity against itraconazole/fluconazole resistant Candida albicans ATCC 90819 assessed as fungal growth inhibition by double dilution method; assay type: functional
# Outline: (§2)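 Broth microdilution after CLSI M27-A3/M38-A2 with minor modifications. A single colony was grown overnight in YPD at 35 °C with shaking at 200 rpm. Cells were mixed 1:1 with compound (final 0.06-31.3 µg/mL, from DMSO stocks) and incubated 48 h at 35 °C.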
# Saccharomyces cerevisiae [4] = experiment: Antifungal activity against Saccharomyces cerevisiae AR Bank # 400 assessed as fungal growth inhibition by double dilution method; assay type: functional; outline: as §1
# HepG2 = experiment: Cytotoxicity against human HepG2 cells assessed as reduction in cell viability upto 31.3 microg/ml; assay type: toxicity, cell-based; details: dose < 31.3 µg/ml
# Outline: (§3)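 Cells in DMEM with 10% FBS and 1% Pen/Strep, seeded at 10,000 cells/well and held overnight at 37 °C, 5% CO2. Compounds added at final 31.3-0.12 µg/mL (0.05% DMSO vehicle) for 24 h. Resazurin then added for 6 h; fluorescence read at ex 560/em 590. Triton X-100 1% as positive control; values normalized to vehicle. Run in quadruplicate.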
# [Candida] auris [5] = Antifungal activity against Candida auris AR Bank # 383 assessed as fungal growth inhibition by double dilution method; assay type: functional; details: Candidozyma auris; outline: as §1
# Aspergillus flavus = experiment: Antifungal activity against Aspergillus flavus ATCC MYA-3631 assessed as fungal growth inhibition by double dilution method; assay type: functional
# Nakaseomyces glabratus [6] = experiment: Antifungal activity against Candida glabrata ATCC 2001 assessed as fungal growth inhibition by double dilution method; assay type: functional; outline: as §1
# HEK293 = experiment: Cytotoxicity against human HEK-293 cells assessed as reduction in cell viability at 31.3 microg/ml; assay type: toxicity, cell-based; details: dose 31.3 µg/ml; outline: as §3
# Cryptococcus neoformans = experiment: Antifungal activity against Cryptococcus neoformans ATCC MYA-895 assessed as fungal growth inhibition by double dilution method; assay type: functional; outline: as §1
# Candida albicans [7] = experiment: Antifungal activity against itraconazole/fluconazole resistant Candida albicans ATCC MYA-1237 assessed as fungal growth inhibition by double dilution method; assay type: functional; outline: as §2
# Pichia kudriavzevii [8] = experiment: Antifungal activity against Pichia kudriavzevii AR Bank # 397 assessed as fungal growth inhibition by double dilution method; assay type: functional; outline: as §1
# Candida albicans [9] = experiment: Antifungal activity against itraconazole/fluconazole susceptible Candida albicans ATCC MYA-2310 assessed as fungal growth inhibition by double dilution method; assay type: functional; outline: as §2
# Pichia kudriavzevii [10] = experiment: Antifungal activity against Pichia kudriavzevii ATCC 6258 assessed as fungal growth inhibition by double dilution method; assay type: functional; outline: as §1
# Candida albicans [11] = experiment: Antifungal activity against itraconazole/fluconazole susceptible Candida albicans ATCC MYA-2876 assessed as fungal growth inhibition by double dilution method; assay type: functional; outline: as §2
# [Candida] auris [12] = Antifungal activity against Candida auris AR Bank # 0390 assessed as fungal growth inhibition by double dilution method; assay type: functional; details: Candidozyma auris; outline: as §1
# Aspergillus fumigatus [13] = experiment: Antifungal activity against Aspergillus fumigatus NRRL 163 assessed as fungal growth inhibition by double dilution method; assay type: functional
# [Candida] auris [14] = Antifungal activity against Candida auris AR Bank # 381 assessed as fungal growth inhibition by double dilution method; assay type: functional; details: Candidozyma auris; outline: as §1
# Candida duobushaemulonii [15] = experiment: Antifungal activity against Candida duobushaemulonii AR Bank # 392 assessed as fungal growth inhibition by double dilution method; assay type: functional; details: Candidozyma duobushaemuli; outline: as §1
# [Candida] haemuloni [16] = Antifungal activity against Candida haemulonii AR Bank # 395 assessed as fungal growth inhibition by double dilution method; assay type: functional; details: Candidozyma haemuli; outline: as §1
# [Candida] auris [17] = Antifungal activity against Candida auris AR Bank # 382 assessed as fungal growth inhibition by double dilution method; assay type: functional; details: Candidozyma auris; outline: as §1
# Candida albicans [18] = experiment: Antifungal activity against Candida albicans ATCC 64124 assessed as fungal growth inhibition by double dilution method; assay type: functional; outline: as §2
# [Candida] auris [19] = Antifungal activity against Candida auris AR Bank # 388 assessed as fungal growth inhibition by double dilution method; assay type: functional; details: Candidozyma auris; outline: as §1
# Saccharomyces cerevisiae [20] = experiment: Antifungal activity against Saccharomyces cerevisiae AR Bank # 399 assessed as fungal growth inhibition by double dilution method; assay type: functional; outline: as §1
# Aspergillus terreus = experiment: Antifungal activity against Aspergillus terreus ATCC MYA-3633 assessed as fungal growth inhibition by double dilution method; assay type: functional
# [Candida] haemuloni [21] = Antifungal activity against Candida haemulonii AR Bank # 393 assessed as fungal growth inhibition by double dilution method; assay type: functional; details: Candidozyma haemuli; outline: as §1
# Candida albicans [22] = experiment: Antifungal activity against Candida albicans ATCC 10231 assessed as fungal growth inhibition by double dilution method; assay type: functional; outline: as §1
# Aspergillus nidulans = experiment: Antifungal activity against Aspergillus nidulans ATCC 38163 assessed as fungal growth inhibition by double dilution method; assay type: functional
# Kodamaea ohmeri = experiment: Antifungal activity against Kodamaea ohmeri AR Bank # 396 assessed as fungal growth inhibition by double dilution method; assay type: functional; outline: as §1
# Aspergillus fumigatus [23] = experiment: Antifungal activity against Aspergillus fumigatus NRRL 6113 assessed as fungal growth inhibition by double dilution method; assay type: functional
# [Candida] auris [24] = Antifungal activity against Candida auris AR Bank # 387 assessed as fungal growth inhibition by double dilution method; assay type: functional; details: Candidozyma auris; outline: as §1
# [Candida] auris [25] = Antifungal activity against Candida auris AR Bank # 384 assessed as fungal growth inhibition by double dilution method; assay type: functional; details: Candidozyma auris; outline: as §1
# [Candida] auris [26] = Antifungal activity against Candida auris AR Bank # 385 assessed as fungal growth inhibition by double dilution method; assay type: functional; details: Candidozyma auris; outline: as §1
# Nakaseomyces glabratus [27] = experiment: Antifungal activity against Candida glabrata ATCC 22019 assessed as fungal growth inhibition by double dilution method; assay type: functional; outline: as §1
# [Candida] auris [28] = Antifungal activity against Candida auris AR Bank # 386 assessed as fungal growth inhibition by double dilution method; assay type: functional; details: Candidozyma auris; outline: as §1
# Candida albicans [29] = experiment: Antifungal activity against itraconazole/fluconazole resistant Candida albicans ATCC MYA-1003 assessed as fungal growth inhibition by double dilution method; assay type: functional; outline: as §2
# Candida duobushaemulonii [30] = experiment: Antifungal activity against Candida duobushaemulonii AR Bank # 391 assessed as fungal growth inhibition by double dilution method; assay type: functional; details: Candidozyma duobushaemuli; outline: as §1
# Clavispora lusitaniae = experiment: Antifungal activity against Clavispora lusitaniae AR Bank # 398 assessed as fungal growth inhibition by double dilution method; assay type: functional; outline: as §1
# [Candida] auris [31] = Antifungal activity against Candida auris AR Bank # 390 assessed as fungal growth inhibition by double dilution method; assay type: functional; details: Candidozyma auris; outline: as §1
# J774.A1 = experiment: Cytotoxicity against J774A.1 cells assessed as reduction in cell viability at 31.3 microg/ml; assay type: toxicity, cell-based; details: mouse, dose 31.3 µg/ml; outline: as §3
# [Candida] auris [32] = Antifungal activity against Candida auris AR Bank # 389 assessed as fungal growth inhibition by double dilution method; assay type: functional; details: Candidozyma auris; outline: as §1
# Candida duobushaemulonii [33] = experiment: Antifungal activity against Candida duobushaemulonii AR Bank # 394 assessed as fungal growth inhibition by double dilution method; assay type: functional; details: Candidozyma duobushaemuli; outline: as §1
smiles,measurement,setting,value
O=C(NNc1ccc(F)cc1F)c1cnccn1,MIC,[Candida] auris [1],3.9 µg/mL
same,MIC,Aspergillus fumigatus [2],> 31.3 µg/mL
same,MIC,Candida albicans [3],0.98 µg/mL
same,MIC,Saccharomyces cerevisiae [4],1.95 µg/mL
same,Activity,HepG2,Non-Toxic
same,MIC,[Candida] auris [5],0.98 µg/mL
same,MIC,Aspergillus flavus,7.8 µg/mL
same,MIC,Nakaseomyces glabratus [6],0.98 µg/mL
same,Activity,HEK293,Non-Toxic
same,MIC,Cryptococcus neoformans,0.24 µg/mL
same,MIC,Candida albicans [7],0.49 µg/mL
same,MIC,Pichia kudriavzevii [8],1.95 µg/mL
same,MIC,Candida albicans [9],3.9 µg/mL
same,MIC,Pichia kudriavzevii [10],0.24 µg/mL
same,MIC,Candida albicans [11],0.98 µg/mL
same,MIC,[Candida] auris [12],0.98 µg/mL
same,MIC,Aspergillus fumigatus [13],> 31.3 µg/mL
same,MIC,[Candida] auris [14],3.9 µg/mL
same,MIC,Candida duobushaemulonii [15],0.24 µg/mL
same,MIC,[Candida] haemuloni [16],1.95 µg/mL
same,MIC,[Candida] auris [17],1.95 µg/mL
same,MIC,Candida albicans [18],0.98 µg/mL
same,MIC,[Candida] auris [19],0.49 µg/mL
same,MIC,Saccharomyces cerevisiae [20],7.8 µg/mL
same,MIC,Aspergillus terreus,0.98 µg/mL
same,MIC,[Candida] haemuloni [21],0.24 µg/mL
same,MIC,Candida albicans [22],0.24 µg/mL
same,MIC,Aspergillus nidulans,0.49 µg/mL
same,MIC,Kodamaea ohmeri,0.98 µg/mL
same,MIC,Aspergillus fumigatus [23],> 31.3 µg/mL
same,MIC,[Candida] auris [24],0.49 µg/mL
same,MIC,[Candida] auris [25],3.9 µg/mL
same,MIC,[Candida] auris [26],0.98 µg/mL
same,MIC,Nakaseomyces glabratus [27],3.9 µg/mL
same,MIC,[Candida] auris [28],0.49 µg/mL
same,MIC,Candida albicans [29],0.49 µg/mL
same,MIC,Candida duobushaemulonii [30],0.49 µg/mL
same,MIC,Clavispora lusitaniae,3.9 µg/mL
same,MIC,[Candida] auris [31],0.98 µg/mL
same,Activity,J774.A1,Non-Toxic
same,MIC,[Candida] auris [32],0.49 µg/mL
same,MIC,Candida duobushaemulonii [33],7.8 µg/mL
